Here are results for 39 molecules from ChEMBL document CHEMBL4513216, “Probing the Open Global Health Chemical Diversity Library for Multistage-Active Starting Points for Next-Generation Antimalarials” (ACS Infect Dis, 2020).

This series in a line: Toxicity liver stage against HepG2, at 10uM. Type of series: cell-based. Set-up: test concentration 10 uM, cell line HepG2-A16-CD81EGFP. As to conditions: human, HepG2-A16-CD81EGFP cells; read-out: INHIBITION
In outline: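 Uninfected HepG2-A16-CD81EGFP cells, 3 × 10^3 per well, 1536-well, plated on prespotted compound at 10 μM final, parasite-free screening media added to match infected plates; puromycin 10 μM positive, DMSO 0.5% negative; run in parallel with 48 h PbLuc assay at 37 °C, 5% CO2; viability by CellTiter-Glo luminescence, normalized to controls.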
For the molecule `CN1CCN(C[C@H]2CN3CC[C@H]2C[C@@H]3CNC(=O)c2ccco2)CC1`, the cytotoxicity at 10 µM was -6.35%.

Take `COc1ccccc1N1CCN(C(=O)COc2c(C)occc2=O)CC1`: the cytotoxicity at 10 µM is -0.426%.

For `Cc1ccccc1C(=O)N1CCN(c2ccc(-n3cncn3)nn2)CC1`, the cytotoxicity at 10 µM was 50.8%. Take `O=C(Nc1cnccn1)[C@@H]1C[C@H]2OCC[C@H]2N(c2ncc(F)cn2)C1`: the cytotoxicity at 10 µM was determined as 8.12%. Consider `CC(C)n1cnc2c1C(C(=O)N1CCCC1)N(S(C)(=O)=O)CC2` (centres undefined), for which the cytotoxicity at 10 µM is -5.15%.

As to `CCC(C)N1CCc2c(C(=O)N(C)Cc3ccccn3)nn(C)c2C1` (centres undefined), the cytotoxicity at 10 µM was -2.78%. Turning to `CCN(CC)C(=O)c1ccn(COc2ccc(F)cc2)n1`, the cytotoxicity at 10 µM was determined as 7.55%. The result for `CCn1nc(C)c2nc(C(C)C)nc(N3CCC(O)CC3)c21` reads 1.3%; that for `CNc1ccc(CC2CCCN(C(=O)c3cnco3)C2)nn1` (centres undefined), -8.55%. In the case of `CCN(CC)c1nc2sc(C(=O)NC(C)(C)C(=O)OC)cc2s1`, the cytotoxicity at 10 µM came out at 3.58%. As for `CCCOc1cc(C)ccc1NC(=O)NCCNC(C)=O`, the cytotoxicity at 10 µM is -6.58%. For `CCN(CC(=O)NCc1nc(C2CC2)no1)Cc1ccc(Cl)cc1`, the cytotoxicity at 10 µM is -2.29%. For `O=C(O)CN1CCC(c2ccccc2)CC1`, the cytotoxicity at 10 µM came to 1.73%. The result for `O=c1[nH]c(-c2ccncc2)ncc1-c1ccnc(NC2CCCCC2)n1` reads -9.24%; that for `CSCCC(=O)N[C@H]1CC[C@H](Nc2nccc(-c3ccncc3)n2)C1`, -0.664%; that for `CCCN(Cc1cccnc1)Cc1ccc(C2CCCCO2)o1` (centres undefined), 1.97%. `NC(=O)C1CCCN(C(=O)c2ccn(-c3ccc(F)cc3)n2)C1` (centres undefined): the cytotoxicity at 10 µM is -3.63%. The value for `CCc1ncc2c(n1)CN(Cc1cccc(OCC(N)=O)c1)CC2` was -7.42%; that for `Cn1cc(C2CCCN2C(=O)CCCOc2ccc(F)cc2)cn1` (centres undefined) was -17.8%. With `CCCc1noc(CCC(=O)N2CCCC2c2ccc(OC)cc2)n1` (centres undefined), the cytotoxicity at 10 µM was -0.403%. As to `CC(C)c1ncc2c(n1)CN(CC(=O)Nc1ccc(Cl)cn1)CC2`, the cytotoxicity at 10 µM is -1.4%. For `CC(Cn1cccn1)NC(=O)Cc1csc(C(C)C)n1` (centres undefined), the cytotoxicity at 10 µM was -8.57%. `Cc1cc(NC(=O)CN2CCCC2c2noc(C)n2)n(C(C)(C)C)n1` (centres undefined): the cytotoxicity at 10 µM came out at 1.53%.

On to `Cc1cnn(CC2CN(Cc3ccccn3)CCO2)c1` (centres undefined), for which the cytotoxicity at 10 µM was -2.84%. Turning to `c1ccc(-n2ncc(CN3CCCC(Cn4cncn4)C3)n2)cc1` (centres undefined), the cytotoxicity at 10 µM is -6.04%. As for `c1ccc(-n2cc(CN3CCCCC3Cn3cncn3)nn2)cc1` (centres undefined), the cytotoxicity at 10 µM was -14.2%. As for `O=C(CCc1c(F)cccc1F)NS(=O)(=O)c1ccc2c(c1)OCCO2`, the cytotoxicity at 10 µM was -4.71%.

With `COCc1nc(C(=O)N2CCCC2c2cc(C)on2)cs1` (centres undefined), the cytotoxicity at 10 µM was -5.83%. The result for `COc1ccc(C(=O)N(C)Cc2ncc(C)c(OC)c2C)c(OC)c1` reads -4.28%. The value for `COc1c(C2CCCN2Cc2cc(C)no2)c(C)nn1C` (centres undefined) was -7.25%; that for `OC(CN1CCOCC1)c1ccc(OC(F)(F)F)cc1` (centres undefined) was -9.36%. Consider `Cc1cc(CN2CCN(C(C)c3nc(C4CC4)no3)CC2)no1` (centres undefined), for which the cytotoxicity at 10 µM turned out to be 1.35%. On to `CCN(Cc1cccc(Cl)c1)Cc1nc2c(cnn2C)c(=O)[nH]1`, for which the cytotoxicity at 10 µM was determined as 1.01%. As to `CNS(=O)(=O)c1ccc(CNC(=O)NCC2CCCO2)cc1` (centres undefined), the cytotoxicity at 10 µM came to 7.12%.

For `CCN(CC)C1CCN(C(=O)c2cc3cc(C)cc(C)c3nc2C)CC1`, the cytotoxicity at 10 µM is 0.199%.

With `COc1c(CNC2CCCOc3ccc(F)cc32)c(C(C)C)nn1C` (centres undefined), the cytotoxicity at 10 µM is -5.83%. Turning to `Cc1cccc(CN2CCC3(CC2)CC(Oc2cccnc2)C3)n1`, the cytotoxicity at 10 µM came to 12.7%.

Consider `CCOC(=O)c1sc2ccsc2c1CN`, for which the cytotoxicity at 10 µM is -1.86%. Regarding `NCC1CCC(C(NC(=O)CC2CCCC2)c2ccccn2)CC1` (centres undefined), the cytotoxicity at 10 µM is -14.6%.
